# Laboratory results from article PMC4838375 (Nucleic Acids Research, 2016).
# Experiments:
# [1] = system: PHDVC5HCHNSD1; test: NMR titration; assay type: binding, murine; settings: for average CSP value <CSP>: 15N HSQC of PHDVC5HCHNSD1 (0.2 mM), up to 12 molar excess of peptide, 295 K, pH 6.3; for interaction strength: fast exchange regime; for interaction strength / affinity: up to 12 molar excess; for affinity: no saturation
# Procedure, shortened: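 15N-labelled PHDvC5HCH domain was expressed in E. coli BL21(DE3) in 15NH4Cl minimal medium with 1 mM IPTG at 28°C overnight. Protein at 0.2–0.3 mM, quantified by UV (ε 12490 M⁻¹cm⁻¹), was in 20 mM sodium phosphate pH 6.3, 0.15 M NaCl, 2 mM DTT, 50 μM ZnCl₂. Peptide (>98% pure, 15 mM stock, dry-weight quantified) was added stepwise; 2D 15N-HSQC was acquired per point. CSP = [(ΔδHN² + ΔδN²/25)/2]^½.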
# [2] = system: PHDVC5HCHNSD1; settings: biotinylated peptides, 21 aminoacids long; cited from earlier work
Compound,"amide chemical shifts induced ([1]; NMR titration, up to 300 mM of Lysine)",average CSP value <CSP> [1],interaction strength ([1]; NMR titration),affinity ([1]; NMR titration),binding in vitro [2]
NCCCC[C@H](N)C(=O)O [Lysine],induced amide chemical shifts in the same region,,,,
"H3K4me3_1–21: Synthetic histone H3 peptide, K4me3",,~0.02 ppm,extremely weak interactions,affinities in the high mM range,binds
"H3K9me3_1–21: Synthetic histone H3 peptide, K9me3",,~0.02 ppm,extremely weak interactions,affinities in the high mM range,binds
H3_1–21: Synthetic histone H3 peptide,,~0.02 ppm,extremely weak interactions,affinities in the high mM range,
